The source made the active and inactive calls. The rule behind the calls is not given here. Square brackets hold non-standard residues; d marks the D form. Peptide text beside a SMILES is read from it. dPhe(4-guanidino) = N=C(N)Nc1ccc(C[C@@H](N)C(=O)O)cc1; Phe(4-guanidino) = N=C(N)Nc1ccc(C[C@H](N)C(=O)O)cc1 Where only a bound is given, the exact number is not on record here.

Assay type in all cases: cell-based
Test [1] addresses T1, Mas-related G-protein coupled receptor member X1 (Homo sapiens, UniProt Q96LB2). Briefly: Agonist activity at human MrgX1 transfected in HEK293 cells by FLIPR assay. The gist of the method:
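Human MrgX1 stably expressed in HEK293 cells, plated at 25,000 cells/well 2 days before imaging. Cells loaded with 2 μM Fluo 4AM plus 1% Trypan Red in HBSS for 50 min at 37°C, then equilibrated 10 min at room temperature. Serial dilutions in HBSS added alongside BAM 8-22 (positive) and HBSS (negative) controls.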

Test [2] deals with T2, Mas-related G-protein coupled receptor member X1 (Mus musculus, UniProt Q8CIP3).
T2 sequence (Q8CIP3 whole entry): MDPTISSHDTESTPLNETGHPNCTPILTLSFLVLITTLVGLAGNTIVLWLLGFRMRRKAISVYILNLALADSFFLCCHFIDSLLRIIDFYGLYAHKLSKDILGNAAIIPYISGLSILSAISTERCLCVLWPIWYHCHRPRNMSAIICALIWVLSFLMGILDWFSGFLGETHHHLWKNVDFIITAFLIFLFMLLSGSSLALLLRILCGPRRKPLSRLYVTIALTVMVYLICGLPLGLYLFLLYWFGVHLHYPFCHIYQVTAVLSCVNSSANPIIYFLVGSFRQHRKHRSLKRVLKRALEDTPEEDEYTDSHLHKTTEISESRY
Briefly: Agonist activity at mouse MrgC11 transfected in HEK293 cells by FLIPR assay. In outline: (§1)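 Rodent Mrg receptors were transiently transfected into HEK293 or KNRK cells, which were plated at 25,000 cells/well and imaged 2 days later. Cells were loaded with 2 μM Fluo 4AM and 1% Trypan Red in HBSS for 50 min at 37°C, then held 10 min at room temperature.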

For test [3], the target named is T3, Mas-related G-protein coupled receptor member X1 (Rattus norvegicus, UniProt Q8R4G1).
T3 sequence (Q8R4G1 whole entry): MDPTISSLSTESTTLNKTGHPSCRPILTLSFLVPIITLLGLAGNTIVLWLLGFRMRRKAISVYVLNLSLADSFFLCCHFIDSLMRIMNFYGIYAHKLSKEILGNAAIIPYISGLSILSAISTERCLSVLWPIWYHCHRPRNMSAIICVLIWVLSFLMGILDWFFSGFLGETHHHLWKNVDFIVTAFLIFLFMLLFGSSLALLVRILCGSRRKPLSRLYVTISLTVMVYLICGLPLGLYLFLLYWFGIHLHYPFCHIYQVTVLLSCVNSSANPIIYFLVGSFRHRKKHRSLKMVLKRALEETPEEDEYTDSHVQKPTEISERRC
Briefly: Agonist activity at rat MrgX1 transfected in HEK293 cells by FLIPR assay. In outline:
as §1

Test [4] concerns the target T1, Mas-related G-protein coupled receptor member X1. The test is described as follows: Antagonist activity at human MrgX1 transfected in HEK293 cells at 200 uM by FLIPR assay.

T1 sequence (Q96LB2 whole entry): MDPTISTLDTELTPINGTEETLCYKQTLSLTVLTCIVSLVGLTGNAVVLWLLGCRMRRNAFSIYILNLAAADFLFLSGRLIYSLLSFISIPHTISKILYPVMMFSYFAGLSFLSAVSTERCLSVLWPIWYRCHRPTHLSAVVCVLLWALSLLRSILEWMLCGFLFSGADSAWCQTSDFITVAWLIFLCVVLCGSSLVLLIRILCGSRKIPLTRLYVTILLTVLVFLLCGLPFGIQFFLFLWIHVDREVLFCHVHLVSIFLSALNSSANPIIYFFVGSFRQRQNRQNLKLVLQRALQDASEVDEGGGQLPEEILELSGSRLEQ

By EC50 is commonly meant the concentration needed to bring the measured effect to its halfway point. Lower therefore signals an effect from little substance. For `N=C(N)N1CCC(C(N)C(=O)N[C@@H](Cc2ccccc2)C(N)=O)CC1` (some centres undefined), the EC50 is more than 100 µM in test [1], 0.794 µM in test [2] and 3.98 µM in test [3].

Take `COc1ccc(-c2ccc(C(=O)Nc3cccc(Cn4ncc(N5CCNCC5)cc4=O)c3C)cc2)cn1`: the EC50 was 0.0251 µM in test [1], more than 2 µM in test [2] and more than 2 µM in test [3].

On to `N=C(N)Nc1ccc(C[C@H](N)C(=O)N[C@@H](Cc2ccccc2)C(N)=O)cc1` (H-[Phe(4-guanidino)]-Phe-NH2), for which the EC50 in test [1] was more than 100 µM; in test [2] it was 15.8 µM; in test [3], 50.1 µM.

Regarding `N=C(N)N[C@@H]1CN[C@H](C(=O)N[C@@H](Cc2ccccc2)C(N)=O)C1`, the EC50 in test [1] was more than 100 µM; in test [2], 7.94 µM; in test [3] it was more than 100 µM.

Turning to `N=C(N)Nc1ccc(C[C@@H](N)C(=O)N[C@@H](Cc2ccccc2)C(N)=O)cc1` (H-[dPhe(4-guanidino)]-Phe-NH2), the EC50 was more than 100 µM in test [1], 1.26 µM in test [2] and 0.631 µM in test [3]. The outcome in test [4] was inactive.

On to `N=C(N)NC[C@@H]1CN[C@H](C(=O)N[C@@H](Cc2ccccc2)C(N)=O)C1`, for which the EC50 in test [1] was more than 100 µM; in test [2], 0.501 µM; in test [3], more than 100 µM.

For the origin of these results see ChEMBL document CHEMBL3351571, “Peptidomimetics of Arg-Phe-NH2 as small molecule agonists of Mas-related gene C (MrgC) receptors” (Bioorg Med Chem, 2014).
